A short description of experiment [1]: Inhibition of luminol-induced chemiluminescence of reactive oxygen metabolites in opsonized zymosan-induced human PMNC by chemiluminescence assay. The class given is functional. The procedure, abridged:
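PMNs from buffy coats of healthy volunteers, isolated on Ficoll-Hypaque and suspended in HBSS. Cells were mixed with a dilution range of sample plus luminol (0.1 mM), then activated with human-serum-opsonized zymosan (0.8 mg/mL). Luminescence read every 2 min over 30 min. Inhibition calculated from maximum peak levels against a control of cells, luminol and buffer.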

Experiment [2] addresses Estrogen receptor beta (Homo sapiens) (UniProt Q92731). The experiment in a line: Agonist activity at ERbeta expressed in human HEK293 cells assessed as induction of estrogenic response at 10 to 100 ug/mL by luciferase reporter gene assay relative to 17beta estradiol. It is filed as functional, cell-based.
The nature of experiment [3]: Superoxide scavenging activity by chemiluminescence assay. The procedure, abridged: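 Cell-free xanthine oxidase system in PBS pH 7.4 with a serial dilution of sample. Added hypoxanthine (final 1 mM), lucigenin (0.1 mM), and either buffer or SOD (10 U/mL); started with xanthine oxidase (10 mU/mL). Chemiluminescence read each minute for 15 min. Activity taken from the SOD-inhibitable signal. Uric acid formation at 290 nm checked for direct xanthine oxidase effects.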

For experiment [4], the target named is T1, Estrogen receptor (Homo sapiens) (UniProt P03372).
T1 sequence (whole entry): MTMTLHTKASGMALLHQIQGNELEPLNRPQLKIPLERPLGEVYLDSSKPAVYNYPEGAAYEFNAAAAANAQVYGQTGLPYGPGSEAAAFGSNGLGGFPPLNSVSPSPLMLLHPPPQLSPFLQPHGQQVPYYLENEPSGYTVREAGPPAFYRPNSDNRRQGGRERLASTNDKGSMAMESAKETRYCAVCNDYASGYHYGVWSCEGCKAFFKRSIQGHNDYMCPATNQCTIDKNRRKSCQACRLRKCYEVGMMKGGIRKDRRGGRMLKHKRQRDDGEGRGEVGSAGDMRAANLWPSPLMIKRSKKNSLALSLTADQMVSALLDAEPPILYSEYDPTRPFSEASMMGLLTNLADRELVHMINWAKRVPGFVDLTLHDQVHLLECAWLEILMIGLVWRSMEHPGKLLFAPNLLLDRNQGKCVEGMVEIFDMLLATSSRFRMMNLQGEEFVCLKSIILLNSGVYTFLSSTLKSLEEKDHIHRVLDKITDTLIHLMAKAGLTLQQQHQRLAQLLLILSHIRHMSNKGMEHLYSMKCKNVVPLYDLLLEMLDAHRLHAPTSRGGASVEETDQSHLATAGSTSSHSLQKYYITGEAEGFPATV
The experiment can be described thus: Agonist activity at ERalpha expressed in human HEK293 cells assessed as induction of estrogenic response at 10 to 100 ug/mL by luciferase reporter gene assay relative to 17beta estradiol. The class given is functional, cell-based. Background: A reporter such as luciferase makes a cellular process visible.

Converted amounts (≈) assume the structure as drawn.

Chain of Estrogen receptor beta (Homo sapiens) (Q92731 whole entry): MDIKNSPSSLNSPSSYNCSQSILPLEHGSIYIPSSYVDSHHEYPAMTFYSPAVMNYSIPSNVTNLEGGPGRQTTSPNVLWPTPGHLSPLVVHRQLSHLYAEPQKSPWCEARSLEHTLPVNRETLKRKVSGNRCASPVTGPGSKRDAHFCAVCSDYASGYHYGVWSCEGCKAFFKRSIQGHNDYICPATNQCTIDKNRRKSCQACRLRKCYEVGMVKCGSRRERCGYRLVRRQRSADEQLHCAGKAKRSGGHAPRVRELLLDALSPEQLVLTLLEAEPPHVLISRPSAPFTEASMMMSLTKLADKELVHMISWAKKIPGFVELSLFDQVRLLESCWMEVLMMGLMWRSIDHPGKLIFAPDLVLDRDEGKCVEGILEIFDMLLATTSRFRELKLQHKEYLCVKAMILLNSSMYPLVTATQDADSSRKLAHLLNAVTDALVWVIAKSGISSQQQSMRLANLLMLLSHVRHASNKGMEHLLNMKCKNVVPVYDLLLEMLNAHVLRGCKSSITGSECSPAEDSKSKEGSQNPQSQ

The IC50 is the concentration that gives 50% inhibition. For `COc1c(O)c(CC=C(C)C)c2c(c1O)C(=O)C[C@@H](c1ccccc1)O2` [AGRANDOL], the half-inhibitory concentration (IC50) in experiment [1] was 3.2 µg/mL; in experiment [3], 3 µg/mL (≈ 8.46 µM). For the same molecule, the Activity in experiment [2] and in experiment [4] was 20% each time.

For the molecule `COc1c(O)c(CC=C(C)C)c(O)c2c1O[C@@H](c1ccccc1)CC2=O`, the Activity in experiment [2] and in experiment [4] was 20% each time.

`CO[C@]1(CC=C(C)C)C(=O)[C@@](O)(C(=O)/C=C/c2ccccc2)C(=O)C(CC=C(C)C)=C1O` [MICROFOLIAN]: the figures for the IC50 in experiment [1] and in experiment [3] were 4 µg/mL and 3 µg/mL (≈ 6.84 µM), respectively.

On to `CC1(C)C=Cc2c(c(O)cc3oc(=O)ccc23)O1` [CEDRECOUMARIN A], for which the 50% inhibitory concentration (IC50) in experiment [1] is 13 µg/mL; in experiment [3] it was 0.2 µg/mL (≈ 0.819 µM). For the same molecule, the Activity in experiment [2] and in experiment [4] was 20% throughout.

The values are drawn from ChEMBL document CHEMBL1150643, “Bioactive constituents of Cedrelopsis microfoliata” (J Nat Prod, 2002).
